Columns and labels:
Format in all cases: functional
Earias vittella [1] = test: Insecticidal activity against third-instar larval stage of Earias vitella assessed as total larval duration time at 10 ug/cm3 administered through artificial diet containing Abelmoschus esculentus seed powder (reference value: 8.2 +/- 0.48 days)
Spodoptera litura [2] = test: Antifeedant activity against third-instar larval stage of Spodoptera litura in compound-treated castor leaves assessed as decrease in diet consumption at 5 ug/cm2 after 24 hr by no-choice leaf disk assay relative to acetone-treated control; set-up: scale not given: the % may be the effect or the level left
Method in brief: (§1)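 Larvae were reared on castor leaves at 25 ± 2 °C. In a no-choice test, compound in acetone was painted on the abaxial side of castor leaf disks and air-dried. Five freshly molted third-instar larvae, starved 4 h, were placed per Petri dish with wet cotton. There were five replicates. After 24 h, consumed leaf area was read on a leaf area meter. %AF = 100 − (treated/control)×100.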

Spodoptera litura [3] = test: Antifeedant activity against third-instar larval stage of Spodoptera litura in compound-treated castor leaves assessed as decrease in diet consumption at 10 ug/cm2 after 24 hr by no-choice leaf disk assay relative to acetone-treated control; set-up: scale not given: the % may be the effect or the level left; method in brief: as §1
Spodoptera litura [4] = test: Insecticidal activity against female adult Spodoptera litura in compound-treated castor leaves assessed as adult longevity time at 5 ug/cm2 (reference value: 10 +/- 0.63 days)
Spodoptera litura [5] = test: Insecticidal activity against female adult Spodoptera litura in compound-treated castor leaves assessed as adult longevity time at 10 ug/cm2 (reference value: 10 +/- 0.63 days)
Spodoptera litura [6] = test: Insecticidal activity against male adult Spodoptera litura in compound-treated castor leaves assessed as adult longevity time at 5 ug/cm2 (reference value: 9.4 +/- 0.48 days)
Spodoptera litura [7] = test: Insecticidal activity against male adult Spodoptera litura in compound-treated castor leaves assessed as adult longevity time at 10 ug/cm2 (reference value: 9.4 +/- 0.48 days)
Spodoptera litura [8] = test: Insecticidal activity against adult Spodoptera litura in compound-treated castor leaves assessed as adult deformity at 5 ug/cm2 relative to control
Spodoptera litura [9] = test: Insecticidal activity against adult Spodoptera litura in compound-treated castor leaves assessed as adult deformity at 10 ug/cm2 relative to control
Spodoptera litura [10] = test: Insecticidal activity against adult Spodoptera litura in compound-treated castor leaves assessed as adult emergence at 5 ug/cm2 relative to control
Spodoptera litura [11] = test: Insecticidal activity against adult Spodoptera litura in compound-treated castor leaves assessed as adult emergence at 10 ug/cm2 relative to control
Spodoptera litura [12] = test: Insecticidal activity against pupal stage of Spodoptera litura in compound-treated castor leaves assessed as pupal mortality at 5 ug/cm2 relative to control
Spodoptera litura [13] = test: Insecticidal activity against pupal stage of Spodoptera litura in compound-treated castor leaves assessed as pupal mortality at 10 ug/cm2 relative to control
Spodoptera litura [14] = test: Insecticidal activity against pupal stage of Spodoptera litura in compound-treated castor leaves assessed as pupal weight at 5 ug/cm2 (reference value: 302.4 +/- 5.9 mg)
Spodoptera litura [15] = test: Insecticidal activity against pupal stage of Spodoptera litura in compound-treated castor leaves assessed as pupal weight at 10 ug/cm2 (reference value: 302.4 +/- 5.9 mg)
Spodoptera litura [16] = test: Insecticidal activity against pupal stage of Spodoptera litura in compound-treated castor leaves assessed as pupal duration time at 5 ug/cm2 (reference value: 9.2 +/- 0.74 days)
Spodoptera litura [17] = test: Insecticidal activity against pupal stage of Spodoptera litura in compound-treated castor leaves assessed as pupal duration time at 10 ug/cm2 (reference value: 9.2 +/- 0.74 days)
Spodoptera litura [18] = test: Insecticidal activity against third-instar larval stage of Spodoptera litura in compound-treated castor leaves assessed as larval mortality at 5 ug/cm2 relative to control
Spodoptera litura [19] = test: Insecticidal activity against third-instar larval stage of Spodoptera litura in compound-treated castor leaves assessed as larval mortality at 10 ug/cm2 relative to control
Spodoptera litura [20] = test: Insecticidal activity against third-instar larval stage of Spodoptera litura in compound-treated castor leaves assessed as total larval duration time at 5 ug/cm2 (reference value: 12.4 +/- 0.48 days)
Spodoptera litura [21] = test: Insecticidal activity against third-instar larval stage of Spodoptera litura in compound-treated castor leaves assessed as total larval duration time at 10 ug/cm2 (reference value: 12.4 +/- 0.48 days)
Earias vittella [22] = test: Insecticidal activity against female adult Earias vitella assessed as adult longevity time at 5 ug/cm3 administered through artificial diet containing Abelmoschus esculentus seed powder (reference value: 8.6 +/- 0.48 days)
Earias vittella [23] = test: Insecticidal activity against female adult Earias vitella assessed as adult longevity time at 10 ug/cm3 administered through artificial diet containing Abelmoschus esculentus seed powder (reference value: 8.6 +/- 0.48 days)
Earias vittella [24] = test: Insecticidal activity against male adult Earias vitella assessed as adult longevity time at 5 ug/cm3 administered through artificial diet containing Abelmoschus esculentus seed powder (reference value: 8.2 +/- 0.4 days)
Earias vittella [25] = test: Insecticidal activity against male adult Earias vitella assessed as adult longevity time at 10 ug/cm3 administered through artificial diet containing Abelmoschus esculentus seed powder (reference value: 8.2 +/- 0.4 days)
Earias vittella [26] = test: Insecticidal activity against adult Earias vitella assessed as adult deformity at 10 ug/cm3 administered through artificial diet containing Abelmoschus esculentus seed powder (reference value: 4%)
Earias vittella [27] = test: Insecticidal activity against adult Earias vitella assessed as adult deformity at 5 ug/cm3 administered through artificial diet containing Abelmoschus esculentus seed powder (reference value: 4%)
Earias vittella [28] = test: Insecticidal activity against adult Earias vitella assessed as adult emergence at 5 ug/cm3 administered through artificial diet containing Abelmoschus esculentus seed powder (reference value: 88%)
Earias vittella [29] = test: Insecticidal activity against adult Earias vitella assessed as adult emergence at 10 ug/cm3 administered through artificial diet containing Abelmoschus esculentus seed powder (reference value: 88%)
Earias vittella [30] = test: Insecticidal activity against pupal stage of Earias vitella assessed as pupal mortality at 5 ug/cm3 administered through artificial diet containing Abelmoschus esculentus seed powder (reference value: 8%)
Earias vittella [31] = test: Insecticidal activity against pupal stage of Earias vitella assessed as pupal mortality at 10 ug/cm3 administered through artificial diet containing Abelmoschus esculentus seed powder (reference value: 8%)
Earias vittella [32] = test: Insecticidal activity against pupal stage of Earias vitella assessed as pupal weight at 5 ug/cm3 administered through artificial diet containing Abelmoschus esculentus seed powder (reference value: 88.2 +/- 4.01 mg)
Earias vittella [33] = test: Insecticidal activity against pupal stage of Earias vitella assessed as pupal weight at 10 ug/cm3 administered through artificial diet containing Abelmoschus esculentus seed powder (reference value: 88.2 +/- 4.01 mg)
Earias vittella [34] = test: Insecticidal activity against pupal stage of Earias vitella assessed as pupal duration time at 5 ug/cm3 administered through artificial diet containing Abelmoschus esculentus seed powder (reference value: 6.4 +/- 0.21 days)
Earias vittella [35] = test: Antifeedant activity against third-instar larval stage of Earias vitella assessed as decrease in diet consumption at 5 ug/cm3 administered through artificial diet containing Abelmoschus esculentus seed powder after 24 hr relative to acetone-treated control; set-up: scale not given: the % may be the effect or the level left
Method in brief: (§2)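 Artificial diet was modified Klein medium with bhendi (Abelmoschus esculentus) seed powder in place of alfalfa. Compound in acetone was mixed into bhendi meal 12 h before diet preparation so the solvent evaporated. One 3 g diet cube was given to five freshly molted third-instar larvae in a muslin-covered container. After 24 h the cubes were weighed. %AF = 100 − (treated/control)×100.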

Earias vittella [36] = test: Antifeedant activity against third-instar larval stage of Earias vitella assessed as decrease in diet consumption at 10 ug/cm3 administered through artificial diet containing Abelmoschus esculentus seed powder after 24 hr relative to acetone-treated control; set-up: scale not given: the % may be the effect or the level left; method in brief: as §2
Earias vittella [37] = test: Insecticidal activity against pupal stage of Earias vitella assessed as pupal duration time at 10 ug/cm3 administered through artificial diet containing Abelmoschus esculentus seed powder (reference value: 6.4 +/- 0.21 days)
Earias vittella [38] = test: Insecticidal activity against third-instar larval stage of Earias vitella assessed as larval mortality at 10 ug/cm3 administered through artificial diet containing Abelmoschus esculentus seed powder (reference value: 4%)
Earias vittella [39] = test: Insecticidal activity against third-instar larval stage of Earias vitella assessed as larval mortality at 5 ug/cm3 administered through artificial diet containing Abelmoschus esculentus seed powder (reference value: 4%)
Earias vittella [40] = test: Insecticidal activity against third-instar larval stage of Earias vitella assessed as total larval duration time at 5 ug/cm3 administered through artificial diet containing Abelmoschus esculentus seed powder (reference value: 8.2 +/- 0.48 days)

Row | SMILES | Time (Earias vittella [1]) [days] | Activity (Spodoptera litura [2]) [%] | Activity (Spodoptera litura [3]) [%] | Time (Spodoptera litura [4]) [days] | Time (Spodoptera litura [5]) [days] | Time (Spodoptera litura [6]) [days] | Time (Spodoptera litura [7]) [days] | Activity (Spodoptera litura [8]) [%] | Activity (Spodoptera litura [9]) [%] | Activity (Spodoptera litura [10]) [%] | Activity (Spodoptera litura [11]) [%] | mortality at 5 µg/cm2 (Spodoptera litura [12]) [%] | mortality at 10 µg/cm2 (Spodoptera litura [13]) [%] | Activity (Spodoptera litura [14]) [mg] | Activity (Spodoptera litura [15]) [mg] | Time (Spodoptera litura [16]) [days] | Time (Spodoptera litura [17]) [days] | mortality at 5 µg/cm2 (Spodoptera litura [18]) [%] | mortality at 10 µg/cm2 (Spodoptera litura [19]) [%] | Time (Spodoptera litura [20]) [days] | further results
1 | CC(=O)OC[C@@]12[C@@H](OC(C)=O)C[C@@H](C)[C@](C)([C@@H]3C[C@H]4CC(O)O[C@H]4O3)[C@H]1CC[C@H](OC(C)=O)[C@]21CO1 (stereo not given in full) [15-HYDROXYEPICARYOPTIN] | 10.2 | 74 | 78 | 7.4 | 7 | 8 | 7.5 | 7.2 | 9.6 | 70.4 | 62.4 | 22.5 | 27.6 | 272.2 | 258.8 | 10.8 | 11.6 | 20 | 32 | 13.5 | Time (Spodoptera litura [21]): 14.2 days; Time (Earias vittella [22]): 6.8 days; Time (Earias vittella [23]): 6.6 days; Time (Earias vittella [24]): 6.6 days; Time (Earias vittella [25]): 6.2 days; Activity (Earias vittella [26]): 4%; Activity (Earias vittella [27]): 4%; Activity (Earias vittella [28]): 68%; Activity (Earias vittella [29]): 62%; mortality (Earias vittella [30]): 28%; mortality (Earias vittella [31]): 34%; Activity (Earias vittella [32]): 58 mg; Activity (Earias vittella [33]): 57.2 mg; Time (Earias vittella [34]): 9 days; Activity (Earias vittella [35]): 62.15%; Activity (Earias vittella [36]): 71.84%; Time (Earias vittella [37]): 9.6 days; mortality (Earias vittella [38]): 8%; mortality (Earias vittella [39]): 8%; Time (Earias vittella [40]): 9.8 days
2 | CC[C@@](C)(OC(C)=O)C(=O)O[C@H]1[C@H](OC(C)=O)C[C@@H]2[C@@](C)([C@@H]3C[C@H]4C=CO[C@H]4O3)[C@H](C)C[C@H](OC(C)=O)[C@@]2(COC(C)=O)[C@@]12CO2 [CLERODENDRIN B ACETATE] | 9.7 | 65.8 | 75 | 8.2 | 8 | 9 | 8.5 | 4.8 | 8.8 | 72 | 64 | 22.7 | 27 | 284.4 | 273.2 | 10.2 | 11 | 20 | 24 | 12.6 | Time (Spodoptera litura [21]): 13.1 days; Time (Earias vittella [22]): 7.4 days; Time (Earias vittella [23]): 7.2 days; Time (Earias vittella [24]): 6.8 days; Time (Earias vittella [25]): 6.4 days; Activity (Earias vittella [26]): 4%; Activity (Earias vittella [27]): 4%; Activity (Earias vittella [28]): 72.5%; Activity (Earias vittella [29]): 64%; mortality (Earias vittella [30]): 24%; mortality (Earias vittella [31]): 32%; Activity (Earias vittella [32]): 71.2 mg; Activity (Earias vittella [33]): 64.2 mg; Time (Earias vittella [34]): 7 days; Activity (Earias vittella [35]): 51%; Activity (Earias vittella [36]): 69%; Time (Earias vittella [37]): 8.8 days; mortality (Earias vittella [38]): 4%; mortality (Earias vittella [39]): 4%; Time (Earias vittella [40]): 9.2 days
3 | CC[C@@](C)(OC(C)=O)C(=O)O[C@H]1[C@H](O)C[C@@H]2[C@@](C)([C@@H]3C[C@H]4C=CO[C@H]4O3)[C@H](C)C[C@H](OC(C)=O)[C@@]2(COC(C)=O)[C@@]12CO2 [CLERODENDRIN B] | 11.2 | 76.5 | 84.9 | 6.4 | 5.2 | 6.8 | 6.2 | 12 | 16.8 | 59.2 | 46.4 | 29.4 | 37 | 240 | 220.2 | 12 | 13 | 32 | 44 | 14.5 | Time (Spodoptera litura [21]): 15.8 days; Time (Earias vittella [22]): 5.8 days; Time (Earias vittella [23]): 4.8 days; Time (Earias vittella [24]): 5.4 days; Time (Earias vittella [25]): 4.6 days; Activity (Earias vittella [26]): 16%; Activity (Earias vittella [27]): 8%; Activity (Earias vittella [28]): 52.5%; Activity (Earias vittella [29]): 44%; mortality (Earias vittella [30]): 40%; mortality (Earias vittella [31]): 42.5%; Activity (Earias vittella [32]): 55 mg; Activity (Earias vittella [33]): 50.4 mg; Time (Earias vittella [34]): 10 days; Activity (Earias vittella [35]): 74.85%; Activity (Earias vittella [36]): 82.14%; Time (Earias vittella [37]): 12.2 days; mortality (Earias vittella [38]): 20%; mortality (Earias vittella [39]): 15%; Time (Earias vittella [40]): 10.6 days

Reference: ChEMBL document CHEMBL3046016, “Antifeedant and growth inhibitory effects of some neo-clerodane diterpenoids isolated from Clerodendron species (Verbenaceae) on Earias vitella and Spodoptera litura” (2003)
